ChEMBL document CHEMBL3046222, “Insecticidal activity of penitrems, including penitrem G, a new member of the family isolated from Penicillium crustosum” (2003)

Legend:
Type in all cases: functional
[1] = system: Ceratitis capitata; experiment: Insecticidal activity against adult Ceratitis capitata assessed as mortality at 10 ug/fly measured every 24 hr for 10 days relative to control
How it was run: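 Adults 2-3 days old (5 males, 5 females per group) were anaesthetised on ice and dosed topically on the ventral abdomen with 1 µL of acetone dilution. Controls received 1 µL of acetone. Flies were held at 27 ± 1 °C, 50-60% RH and 16 h/8 h light/dark, with diet and water ad libitum. Mortality was scored every 24 h for 10 days. The assay was run on six occasions.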

[2] = system: Ceratitis capitata; experiment: Insecticidal activity against adult Ceratitis capitata assessed as fecundity reduction at 10 ug/fly measured every 2 days for 10 days relative to control; design: scale not given: the % may be the effect or the level left
How it was run: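 Flies were anaesthetised on ice and dosed topically on the abdomen with 1 µL of acetone solution; controls received acetone alone. Eggs laid over 24 h were collected and counted every 2 days through the 10-day period. Female deaths were logged to give eggs/female/day, accumulated over 10 days. Six independent experiments, reported as means ± SE.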

[3] = system: Ceratitis capitata; experiment: Insecticidal activity against adult Ceratitis capitata assessed as fertility reduction at 10 ug/fly measured on 6 to 10 days relative to control; design: scale not given: the % may be the effect or the level left
How it was run: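 Flies were dosed topically with 1 µL of acetone solution after ice anaesthesia; controls received acetone. On days 6 and 10 after treatment, 30 eggs per experiment were picked at random and placed on plates coated with 0.03% agar. Plates were kept at 27 ± 2 °C, 50-60% RH and 16 h/8 h light/dark, and emerged larvae were counted 5 days after collection.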

[4] = system: Oncopeltus fasciatus; experiment: Insecticidal activity against third-instar nymph stage of Oncopeltus fasciatus assessed as mortality at 20 ug/cm2 after 72 hr relative to control
How it was run: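 Nymphs were reared on sunflower seeds at 27 ± 1 °C, 50-60% RH and 16 h/8 h light/dark. Acute toxicity was scored as dead insects after 72 h of exposure. Controls received the same amount of acetone. Run in triplicate; values are means ± SE with significance at […].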

[5] = system: Oncopeltus fasciatus; experiment: Insecticidal activity against third-instar nymph stage of Oncopeltus fasciatus assessed as nymph survival to reach adult instar stage at 20 to 500 ug/cm2 after 72 hr relative to control
How it was run: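 Insects were colony-reared at 27 ± 1 °C, 50-60% RH and 16 h/8 h photoperiod. After 72 h of exposure, surviving nymphs were moved to a 500 cm3 glass flask and held under standard conditions to follow development to the adult stage. Acetone-treated controls were run in parallel.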

[6] = system: Ceratitis capitata; experiment: Insecticidal activity against adult Ceratitis capitata assessed as eclosion rate at 10 ug/fly measured on 4 to 10 days relative to control

Row | SMILES | mortality [1] | Activity [2] | Activity [3] | mortality at 20 µg/cm2 [4] | Survival [5] | Activity [6]
1 | C=C(C)[C@H]1O[C@H]2CC[C@@]3(C)[C@@](O)(CC[C@H]4[C@@H]5OC(C)(C)[C@H]6C[C@@H]7C(=C)Cc8c(Cl)cc9[nH]c(c5c9c8[C@@]76O)[C@@]43C)[C@@]23O[C@H]3[C@H]1O [PENITREM A] | 59.7% | 78.4% | 100% | 31.1% | 0% | 0%
2 | C=C1Cc2ccc3[nH]c4c5c3c2[C@H]2[C@@H]1C[C@@H]2C(C)(C)O[C@H]5[C@@H]1CC[C@@]2(O)[C@@]35O[C@@H]3[C@@H](O)[C@@H](C(=C)C)O[C@H]5CC[C@]2(C)[C@@]41C [PENITREM B] | 50% | 88% | 100% | 6.6% | 14.3% | 0%
3 | C=C1Cc2c(Cl)cc3[nH]c4c5c3c2[C@H]2[C@@H]1C[C@@H]2C(C)(C)O[C@H]5[C@@H]1CC[C@@]2(O)C3=C[C@@H](O)[C@@H](C(=C)C)O[C@H]3CC[C@]2(C)[C@@]41C [PENITREM C] | 73.3% | 94.9% | 100% | 24.4% | 29.5% | 0%
4 | C=C1Cc2ccc3[nH]c4c5c3c2[C@H]2[C@@H]1C[C@H]2C(C)(C)O[C@H]5[C@@H]1CC[C@@]2(O)C3=C[C@@H](O)[C@@H](C(=C)C)O[C@H]3CC[C@]2(C)[C@@]41C [PENITREM D] | 41.7% | 77.1% | 52.5% | 11.1% | 58.3% | 42.8%
5 | C=C1Cc2c(Cl)cc3[nH]c4c5c3c2[C@H]2[C@@H]1C[C@@H]2C(C)(C)O[C@H]5[C@@H]1CC[C@@]2(O)[C@@]35O[C@@H]3[C@@H](O)[C@@H](C(=C)C)O[C@H]5CC[C@]2(C)[C@@]41C [PENITREM F] | 66.6% | 100% | 100% | 20.3% | 9.5% | 0%
6 | C=C1Cc2ccc3[nH]c4c5c3c2[C@H]2[C@@H]1C[C@H]2C(C)(C)O[C@H]5[C@]1(O)CC[C@@]2(O)C3=C[C@@H](O)[C@@H](C(=C)C)O[C@H]3CC[C@]2(C)[C@@]41C [PENITREM G] | 0% | 7.2% | 3.8% | 0% | 100% | 88.5%
